What was measured:
[1] = Cytotoxicity against human HT-29 cells assessed as growth inhibition after 48 hrs by MTT assay; assay type: functional, cell-based; settings: HT-29, 48 h
Summary of the method: (§1)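 Cells were kept in DMEM with 10% FBS and seeded at 5000 cells/well, then attached for 24 h at 37 °C. Compounds came from 20 mM DMSO stocks, serially diluted in medium, with 0.1% DMSO as vehicle control. After 48 h at 37 °C, MTT (5 mg/mL) was added for 4 h, formazan dissolved in DMSO and A570 read. IC50 was fitted from % inhibition versus control, mean of three independent experiments.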

[2] = Cytotoxicity against human HepG2 cells assessed as growth inhibition after 48 hrs by MTT assay; assay type: functional, cell-based; settings: HepG2, 48 h; summary of the method: as §1
[3] = Cytotoxicity against human PC3 cells assessed as growth inhibition after 48 hrs by MTT assay; assay type: functional, cell-based; settings: PC-3, 48 h; summary of the method: as §1
[4] = Cytotoxicity against human HCT116 cells assessed as growth inhibition after 48 hrs by MTT assay; assay type: functional, cell-based; settings: HCT-116, 48 h; summary of the method: as §1
Sus scrofa = species: Sus scrofa; assay: Inhibition of porcine brain tubulin polymerization at 10 uM in presence of GTP by spectrophotometric method relative to control
Summary of the method: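 Tubulin was purified from pig brain microtubule protein by three temperature-driven assembly/disassembly cycles, then phosphocellulose chromatography. Polymerization ran in PEM buffer (100 mM PIPES, 1 mM MgCl2, 1 mM EGTA) with 1 mM GTP and 5% glycerol at 37 °C, followed by light scattering at 340 nm. Percent inhibition came from plateau absorbance, with a DMSO negative control and a CA-4 reference run the same day.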

[5] = Cell cycle arrest in human PC3 cells assessed as subG1 phase accumulation at 3 uM after 12 hrs by propidium iodide staining based flow cytometry (reference value: 0.29%); assay type: functional; settings: PC-3
Summary of the method: (§2)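 PC-3 cells were grown overnight in dishes to about 70% confluence, then exposed to three compound concentrations. Cells were trypsinized, washed in PBS, fixed overnight in 75% ice-cold ethanol, RNase-treated at 37 °C for 30 min, and stained with propidium iodide. Phase percentages (sub-G1, G0/G1, S, G2/M) were read by flow cytometry against untreated cells.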

[6] = Cell cycle arrest in human PC3 cells assessed as subG1 phase accumulation at 6 uM after 12 hrs by propidium iodide staining based flow cytometry (reference value: 0.29%); assay type: functional; settings: PC-3; summary of the method: as §2
[7] = Cell cycle arrest in human PC3 cells assessed as subG1 phase accumulation at 12 uM after 12 hrs by propidium iodide staining based flow cytometry (reference value: 0.29%); assay type: functional; settings: PC-3; summary of the method: as §2
[8] = Cell cycle arrest in human PC3 cells assessed as G0/G1 phase accumulation at 3 uM after 12 hrs by propidium iodide staining based flow cytometry (reference value: 51.58%); assay type: functional; settings: PC-3; summary of the method: as §2
[9] = Cell cycle arrest in human PC3 cells assessed as G0/G1 phase accumulation at 6 uM after 12 hrs by propidium iodide staining based flow cytometry (reference value: 51.58%); assay type: functional; settings: PC-3; summary of the method: as §2
[10] = Cell cycle arrest in human PC3 cells assessed as G0/G1 phase accumulation at 12 uM after 12 hrs by propidium iodide staining based flow cytometry (reference value: 51.58%); assay type: functional; settings: PC-3; summary of the method: as §2
[11] = Cell cycle arrest in human PC3 cells assessed as S phase accumulation at 3 uM after 12 hrs by propidium iodide staining based flow cytometry (reference value: 31.7%); assay type: functional; settings: PC-3; summary of the method: as §2
[12] = Cell cycle arrest in human PC3 cells assessed as S phase accumulation at 6 uM after 12 hrs by propidium iodide staining based flow cytometry (reference value: 31.7%); assay type: functional; settings: PC-3; summary of the method: as §2
[13] = Cell cycle arrest in human PC3 cells assessed as S phase accumulation at 12 uM after 12 hrs by propidium iodide staining based flow cytometry (reference value: 31.7%); assay type: functional; settings: PC-3; summary of the method: as §2
[14] = Cell cycle arrest in human PC3 cells assessed as G2/M phase accumulation at 3 uM after 12 hrs by propidium iodide staining based flow cytometry (reference value: 15.81%); assay type: functional; settings: PC-3; summary of the method: as §2
[15] = Cell cycle arrest in human PC3 cells assessed as G2/M phase accumulation at 6 uM after 12 hrs by propidium iodide staining based flow cytometry (reference value: 15.81%); assay type: functional; settings: PC-3; summary of the method: as §2
[16] = Cell cycle arrest in human PC3 cells assessed as G2/M phase accumulation at 12 uM after 12 hrs by propidium iodide staining based flow cytometry (reference value: 15.81%); assay type: functional; settings: PC-3; summary of the method: as §2
[17] = Cell cycle arrest in human PC3 cells assessed as G2/M phase accumulation after 48 hrs by propidium iodide staining based flow cytometry; assay type: functional; settings: PC-3; summary of the method: as §2

Row | inhibition (Sus scrofa) | SMILES | IC50 [1] | IC50 [2] | IC50 [3] | IC50 [4] | other results
1 | 12% | COc1ccc(-n2c(SCC(=O)c3ccc(F)cc3)nnc2-c2cc(OC)c(OC)c(OC)c2)cc1 | 42.5 µM | 10.7 µM | 58.2 µM | > 60 µM | 
2 |  | COc1ccc(-n2c(SCC(=O)c3ccc(OC)c(O)c3)nnc2-c2cc(OC)c(OC)c(OC)c2)cc1 | > 60 µM | > 60 µM | > 60 µM | > 60 µM | 
3 | 16% | COc1cc(-c2nnc(SCC(=O)c3ccccc3)n2-c2ccc(N(C)C)cc2)cc(OC)c1OC | 45.1 µM | 18.9 µM | 38.6 µM | 42.5 µM | 
4 |  | COc1cc(-c2nnc(SCC(=O)C3CC3)n2-c2ccc(N(C)C)cc2)cc(OC)c1OC | > 60 µM | > 60 µM | 45.9 µM | > 60 µM | 
5 | 21% | COc1cc(-c2nnc(SCc3ccc(C)cc3)n2-c2ccc(N(C)C)cc2)cc(OC)c1OC | 27.4 µM | > 60 µM | 37.3 µM | > 60 µM | 
6 | 10% | COc1ccc(NC(=O)CSc2nnc(-c3cc(OC)c(OC)c(OC)c3)n2-c2ccc(OC)cc2)cc1 | 45.2 µM | > 60 µM | 25.8 µM | > 60 µM | 
7 |  | COc1ccc(-n2c(S)nnc2-c2cc(OC)c(OC)c(OC)c2)cc1 | > 60 µM | 57.5 µM | > 60 µM | > 60 µM | 
8 | 15% | COc1ccc(-n2c(SCc3ccc(C)cc3)nnc2-c2cc(OC)c(OC)c(OC)c2)cc1 | > 60 µM | 31.6 µM | 56.5 µM | 33.3 µM | 
9 |  | COc1cc(-c2nnc(S)n2-c2ccc(N(C)C)cc2)cc(OC)c1OC | > 60 µM | > 60 µM | > 60 µM | > 60 µM | 
10 |  | COc1ccc(NC(=O)CSc2nnc(-c3cc(OC)c(OC)c(OC)c3)n2-c2ccc(N(C)C)cc2)cc1 | 51.4 µM | > 60 µM | 56.1 µM | > 60 µM | 
11 | 16% | COc1ccc(-n2c(SCc3ccccc3)nnc2-c2cc(OC)c(OC)c(OC)c2)cc1 | > 60 µM | > 60 µM | 34.1 µM | 42.4 µM | 
12 |  | CCSc1nnc(-c2cc(OC)c(OC)c(OC)c2)n1-c1ccc(N(C)C)cc1 | > 60 µM | > 60 µM | 46.2 µM | > 60 µM | 
13 |  | COc1ccc(C(=O)CSc2nnc(-c3cc(OC)c(OC)c(OC)c3)n2-c2ccc(N(C)C)cc2)cc1O | > 60 µM | > 100 µM | > 100 µM | > 100 µM | 
14 |  | COc1cc(-c2nnc(SC)n2-c2ccc(N(C)C)cc2)cc(OC)c1OC | > 60 µM | > 60 µM | > 60 µM | > 60 µM | 
15 |  | COc1ccc(-n2c(SCc3ccc(F)cc3)nnc2-c2cc(OC)c(OC)c(OC)c2)cc1 | 50.7 µM | 35 µM | 35 µM | 38.7 µM | 
16 |  | COc1cc(-c2nnc(SCC(=O)c3ccc(F)cc3)n2-c2ccc(N(C)C)cc2)cc(OC)c1OC | 78 µM | > 60 µM | 42.3 µM | 31.1 µM | 

Row | inhibition (Sus scrofa) | SMILES | IC50 [1] | IC50 [2] | IC50 [3] | IC50 [4] | other results
17 | 49% | COc1ccc(CSc2nnc(-c3cc(OC)c(OC)c(OC)c3)n2-c2ccc(N(C)C)cc2)cc1 | > 60 µM | > 60 µM | > 60 µM | 1.15 µM | 
18 |  | CCSc1nnc(-c2cc(OC)c(OC)c(OC)c2)n1-c1ccc(OC)cc1 | > 60 µM | > 60 µM | 57.7 µM | > 60 µM | 
19 |  | COc1ccc(-n2c(SCC(=O)c3ccccc3)nnc2-c2cc(OC)c(OC)c(OC)c2)cc1 | > 60 µM | 16.2 µM | > 60 µM | > 60 µM | 
20 | 26% | COc1cc(-c2nnc(SCC(=O)c3ccc4ccccc4c3)n2-c2ccc(N(C)C)cc2)cc(OC)c1OC | > 60 µM | > 60 µM | 18.1 µM | 54.5 µM | 
21 |  | COc1cc(-c2nnc(SCc3ccc(F)cc3)n2-c2ccc(N(C)C)cc2)cc(OC)c1OC | 44.3 µM | 26.4 µM | 46.5 µM | > 60 µM | 
22 |  | CCOC(=O)CSc1nnc(-c2cc(OC)c(OC)c(OC)c2)n1-c1ccc(N(C)C)cc1 | 28.8 µM | > 60 µM | > 60 µM | > 60 µM | 
23 | 29% | COc1ccc(CSc2nnc(-c3cc(OC)c(OC)c(OC)c3)n2-c2ccc(OC)cc2)cc1 | > 60 µM | 41.1 µM | 40.3 µM | 49.6 µM | 
24 | 38% | COc1ccc(C(=O)CSc2nnc(-c3cc(OC)c(OC)c(OC)c3)n2-c2ccc(N(C)C)cc2)cc1 | 64 µM | 18.8 µM | 22 µM | > 60 µM | 
25 |  | COc1ccc(-n2c(SC)nnc2-c2cc(OC)c(OC)c(OC)c2)cc1 | > 60 µM | > 60 µM | > 60 µM | > 60 µM | 
26 | 30% | COc1ccc(C(=O)CSc2nnc(-c3cc(OC)c(OC)c(OC)c3)n2-c2ccc(OC)cc2)cc1 | > 60 µM | 18.1 µM | > 60 µM | > 60 µM | 
27 | 31% | COc1ccc(-n2c(SCC(=O)Nc3ccc(Cl)cc3)nnc2-c2cc(OC)c(OC)c(OC)c2)cc1 | 58 µM | > 60 µM | 6.29 µM | > 60 µM | Activity [5]: 0.43%; Activity [6]: 0.62%; Activity [7]: 0.37%; Activity [8]: 48%; Activity [9]: 46%; Activity [10]: 37.8%; Activity [11]: 30.8%; Activity [12]: 31.7%; Activity [13]: 27.1%; Activity [14]: 20.1%; Activity [15]: 24.2%; Activity [16]: 34.8%; Activity [17]: Dose-dependent effect
28 | 36% | COc1ccc(-n2c(SCC(=O)C3CC3)nnc2-c2cc(OC)c(OC)c(OC)c2)cc1 | > 60 µM | > 60 µM | 37.2 µM | > 60 µM | 
29 |  | COc1cc(-c2nnc(SCc3ccccc3)n2-c2ccc(N(C)C)cc2)cc(OC)c1OC | > 60 µM | > 60 µM | 55.8 µM | 54 µM | 
30 |  | COc1ccc(-n2c(SCC(=O)c3ccc4ccccc4c3)nnc2-c2cc(OC)c(OC)c(OC)c2)cc1 | 53.4 µM | > 60 µM | > 60 µM | > 60 µM | 
31 |  | CCOC(=O)CSc1nnc(-c2cc(OC)c(OC)c(OC)c2)n1-c1ccc(OC)cc1 | > 60 µM | > 60 µM | > 60 µM | > 60 µM | 
32 | 17% | COc1cc(-c2nnc(SCC(=O)Nc3ccc(Cl)cc3)n2-c2ccc(N(C)C)cc2)cc(OC)c1OC | > 60 µM | > 60 µM | > 60 µM | 39.3 µM | 

Row | SMILES | inhibition (Sus scrofa) | IC50 [1] | IC50 [2] | IC50 [3] | IC50 [4] | other results
33 | COc1ccc(/C=C\c2cc(OC)c(OC)c(OC)c2)cc1O [COMBRETASTATIN A4] | 80% | 1.96 µM | 5.29 µM | 22 µM | 6.1 µM | 

— ChEMBL document CHEMBL3877296, “Design, synthesis, and biological evaluation of novel alkylsulfanyl-1,2,4-triazoles as cis-restricted combretastatin A-4 analogues” (Eur J Med Chem, 2017)
